This passage reports GI50 results from ChEMBL document CHEMBL1944532, “Synthesis and evaluation of anticancer activity of some novel 6-aryl-2-(p-sulfamylphenyl)-pyridazin-3(2H)-ones” (Eur J Med Chem, 2012).

One experiment deals with NCI-H522. As to the kind of experiment: Cytotoxicity against human NCI-H522 cells after 48 hrs by SRB assay. Conditions: NCI-H522, 48 h, read-out: GI50. The class given is functional. The essentials: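 NCI five-dose screen on the ~60-line human tumor panel. Cells grown in RPMI-1640 with 5% fetal calf serum and 2 mM L-glutamine, seeded at line-dependent density and preincubated 24 h. Compound added from DMSO at 10-fold dilutions from 10^-4 to 10^-8 M, continuous exposure 48 h. Growth read by sulforhodamine B protein stain. GI50, TGI and LC50 derived per line.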

The subject of a further experiment is SR. Kind of experiment: Cytotoxicity against human SR cells after 48 hrs by SRB assay. The conditions noted are these: read-out: GI50. The format is functional. The essentials:
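NCI 60-cell-line five-dose screen. Cells were grown in 1640 medium with 5% fetal calf serum and 2 mM L-glutamine, with inoculum density set by cell line, and pre-incubated 24 h. Compound in DMSO was added at 10^-4 to 10^-8 M (10-fold steps) with 48 h continuous exposure. Growth was read by SRB protein assay, and GI50, TGI and LC50 were derived from dose-response.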
(The SRB assay estimates cell density from bound dye.)

A word on the GI50: it is the concentration at which growth is held to half of that of the control. On to `O=c1[nH]cc(F)c(=O)[nH]1` [FLUOROURACIL], for which the 50% growth inhibitory concentration (GI50) in the experiment on NCI-H522 stood at 7.28 µM; in the experiment with SR, 0.0238 µM.
